Data published in ChEMBL document CHEMBL3997766, “Synthesis and pre-clinical studies of new amino-acid ester thiazolide prodrugs” (Eur J Med Chem, 2017).

Key:
[1] = tested on: Rattus norvegicus; assay: Toxicity in Sprague-Dawley rat assessed as decrease in serum sodium level at 10 to 75 mg/kg administered as oral gavage qd for 28 consecutive days followed by 2 weeks recovery period measured on day 43; type: organism-based; settings: in vivo, 336 h
Procedure, shortened: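 Sub-acute study in Sprague-Dawley rats dosed orally with a suspension at 10, 30 and 75 mg/kg once daily for 28 consecutive days. Four groups of up to 30 rats each (15M/15F).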

[2] = tested on: Canis familiaris; assay: Toxicity in Beagle dog assessed as early death at 5 to 25 mg/kg, po administered as gelatin capsule once daily for 28 days followed by 2 weeks recovery period measured on day 43; type: organism-based, Canis lupus familiaris; settings: in vivo
Procedure, shortened: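 Sub-acute study in Beagle dogs: 5, 15 or 25 mg/kg/day given orally in a single gelatin capsule once a day for 28 consecutive days to assess systemic exposure and toxicity, with NOAEL determination.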

[3] = tested on: Rattus norvegicus; assay: AUC (0 to t) in Sprague-Dawley rat assessed as Tizoxanide level at 30 mg/kg, po administered as single dose; type: ADME, organism-based; settings: in vivo
Procedure, shortened: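 Plasma tizoxanide and tizoxanide glucuronide were measured and PK parameters derived. AUCs were dose-corrected to 30 mg/kg for bioavailability.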

[4] = tested on: Rattus norvegicus; assay: Toxicity in Sprague-Dawley rat assessed as mortality at 100 to 1000 mg/kg administered as single dose via oral gavage; type: organism-based; settings: in vivo
Procedure, shortened: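 CNS safety study in rats: single oral-gavage doses of 100, 300 or 1000 mg/kg to 3 groups of 10 (5M/5F), with an untreated control group. Clinical signs (activity, abdominal tone, breathing, tremors, pain response) were recorded at 4 and 24 h after dosing, and mortality was noted.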

[5] = tested on: Rattus norvegicus; assay: Cmax in Sprague-Dawley rat assessed as Tizoxanide level in plasma at 30 mg/kg, po administered as single dose; type: ADME, organism-based; parameters: dose 30 mg/kg, route oral; settings: in vivo
Procedure, shortened: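 Rats in groups of three received one compound as a single oral dose (30 mg/kg) or a single intravenous injection (6 mg/kg), with four compounds studied separately. Serial blood samples were drawn at 5, 10, 15 and 30 min and at 1, 2, 4, 8, 23 and 24 h post-dose. Plasma parent drug and metabolites were quantified and PK parameters were derived.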

[6] = tested on: Rattus norvegicus; assay: Toxicity in Sprague-Dawley rat assessed as erosions in stomach at 30 to 75 mg/kg administered as oral gavage qd for 28 consecutive days measured on day 29 by microscopic method; type: organism-based; settings: in vivo
Procedure, shortened: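 Sub-acute study in Sprague-Dawley rats: 10, 30 or 75 mg/kg given orally once a day for 28 consecutive days as a yellow suspension. There were 4 groups of up to 30 rats each (15M/15F), including a control. Body weight, clinical observations and terminal findings were assessed.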

`CC(C)(C)[C@H](N)C(=O)Oc1ccccc1C(=O)Nc1ncc([N+](=O)[O-])s1.Cl` was tested, and the Activity [1] was “Toxic”, the Activity [2] was “Non-Toxic” and the AUCt [3] was 3120 ng·h/mL. For the same compound, the Activity [4] was “Non-Toxic”, the Cmax [5] was 6190 ng/mL and the Activity [6] was “Toxic”.
